Source: ChEMBL document CHEMBL4715825, “Synthesis and biological evaluations of marine oxohexadecenoic acids: PPARα/γ dual agonism and anti-diabetic target gene effects” (Eur J Med Chem, 2018)
The source made the active and inactive calls. No cut-off for these calls is given here.

Columns and labels:
[1] = biological target: T1, Peroxisome proliferator-activated receptor alpha (Homo sapiens) (UniProt Q07869); experiment: Agonist activity at human PPARalpha in human HuH-7 cells assessed as increase in ACOX1 gene expression at 50 uM incubated for 24 hrs by SYBR-green based qPCR analysis; type: cell-based
T1 sequence (whole entry): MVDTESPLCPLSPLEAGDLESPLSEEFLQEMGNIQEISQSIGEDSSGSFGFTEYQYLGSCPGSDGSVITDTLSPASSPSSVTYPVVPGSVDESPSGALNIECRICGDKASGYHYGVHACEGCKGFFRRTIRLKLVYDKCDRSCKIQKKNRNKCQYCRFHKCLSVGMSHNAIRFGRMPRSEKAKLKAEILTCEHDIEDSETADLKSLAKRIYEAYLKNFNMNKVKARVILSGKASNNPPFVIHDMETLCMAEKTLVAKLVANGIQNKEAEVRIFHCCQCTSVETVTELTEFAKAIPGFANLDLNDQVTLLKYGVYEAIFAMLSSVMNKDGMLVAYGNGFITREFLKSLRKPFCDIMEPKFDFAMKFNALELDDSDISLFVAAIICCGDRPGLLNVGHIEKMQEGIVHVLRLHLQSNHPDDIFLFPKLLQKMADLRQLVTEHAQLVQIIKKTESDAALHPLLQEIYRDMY
In short: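 Cells were seeded at 2×10^5 per well and treated 24 h later with compound in DMSO (final 0.1%). The next day, cells were washed and scraped into RLT buffer. RNA was isolated, and target gene mRNA was quantified by SYBR-green qPCR with specific primers.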

[2] = biological target: T1, Peroxisome proliferator-activated receptor alpha (Homo sapiens); experiment: Agonist activity at human PPARalpha in 8 day differentiated human SGBS cells assessed as increase in PLIN1 gene expression at 25 uM incubated for 24 hrs by SYBR-green based qPCR analysis; type: cell-based
In short: (§1)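 SGBS preadipocytes were seeded at passage P6-P8 and grown to confluence. They were differentiated for 4 days in Quickdiff (3FC plus dexamethasone, IBMX and rosiglitazone), then kept in 3FC with medium renewed every fourth day. On day 8, cells were stimulated for 24 h in 3FC with compound:BSA or rosiglitazone. SYBR-green qPCR used gene-specific primers. Data are mean ± SEM of three biological replicates in duplicate.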

[3] = biological target: T2, Peroxisome proliferator-activated receptor gamma (Homo sapiens) (UniProt P37231); experiment: Agonist activity at human PPARgamma in 8 day differentiated human SGBS cells assessed as increase in leptin gene expression at 25 uM incubated for 24 hrs by SYBR-green based qPCR analysis; type: cell-based; conditions: filed as agonist
T2 sequence (whole entry): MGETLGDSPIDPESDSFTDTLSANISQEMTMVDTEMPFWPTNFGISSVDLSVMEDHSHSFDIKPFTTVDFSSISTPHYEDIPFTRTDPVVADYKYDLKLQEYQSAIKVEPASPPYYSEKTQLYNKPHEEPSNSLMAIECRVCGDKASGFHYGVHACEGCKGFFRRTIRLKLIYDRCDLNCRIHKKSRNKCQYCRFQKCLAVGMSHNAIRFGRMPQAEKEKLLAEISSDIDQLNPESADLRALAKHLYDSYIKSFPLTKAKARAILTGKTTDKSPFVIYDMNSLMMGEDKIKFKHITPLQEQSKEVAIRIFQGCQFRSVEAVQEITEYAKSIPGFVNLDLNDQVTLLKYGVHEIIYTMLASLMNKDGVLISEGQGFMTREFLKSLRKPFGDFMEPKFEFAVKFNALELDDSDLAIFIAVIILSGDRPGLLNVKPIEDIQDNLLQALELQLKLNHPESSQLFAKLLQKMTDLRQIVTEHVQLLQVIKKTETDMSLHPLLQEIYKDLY

[4] = tested on: SGBS; experiment: Induction of adipogenesis in 8 day differentiated human SGBS cells assessed as upregulation of PPAR signalling genes at 25 uM incubated for 8 days by Illumina sequencing method; type: functional, cell-based
In short: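 SGBS cells were differentiated for 8 days: Quickdiff for days 0-4 with 2 µM rosiglitazone or 25 µM oxo-fatty acid:BSA, then 3FC. Total RNA was extracted (RIN 9.80-10.00) and strand-specific TruSeq libraries were sequenced on NextSeq 500 (2×75 bp paired-end). Reads were aligned to hg19 and quantified as RPKM. Data were expressed as log2 fold over day-0 cells (n = 2-4) and grouped into KEGG gene sets.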

[5] = biological target: T3, Retinoic acid receptor RXR-alpha (Homo sapiens) (UniProt P19793); experiment: Agonist activity at recombinant human RXRalpha LBD (202 to 462 residues) expressed in African green monkey COS-1 cells at 25 to 50 uM incubated for 18 hrs by luciferase reporter gene assay; type: cell-based; conditions: dose 25-50 µM
T3 sequence (whole entry): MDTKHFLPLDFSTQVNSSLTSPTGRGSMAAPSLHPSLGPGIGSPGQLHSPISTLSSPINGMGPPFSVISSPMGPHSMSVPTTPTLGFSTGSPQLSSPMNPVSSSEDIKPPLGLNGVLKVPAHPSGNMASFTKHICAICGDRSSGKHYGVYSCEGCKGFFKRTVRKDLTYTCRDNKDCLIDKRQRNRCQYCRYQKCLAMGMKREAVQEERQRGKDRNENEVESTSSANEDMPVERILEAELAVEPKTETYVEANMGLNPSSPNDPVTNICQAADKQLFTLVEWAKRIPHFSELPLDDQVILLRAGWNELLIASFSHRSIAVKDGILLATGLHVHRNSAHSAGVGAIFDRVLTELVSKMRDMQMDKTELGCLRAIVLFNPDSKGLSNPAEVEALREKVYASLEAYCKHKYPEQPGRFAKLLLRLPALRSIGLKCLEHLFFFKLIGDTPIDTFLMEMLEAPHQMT
In short: (§2)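 Transient Gal4 one-hybrid assay in COS-1 cells (7×10^4 per well), transfected 24 h after seeding. Plasmids were Gal4-DBD fused to the human nuclear receptor LBD, a 5×UAS-SV40 luciferase reporter and pRL-CMV Renilla control. Ligand in DMSO (final 0.1%) was added 5 h post-transfection. Dual-luciferase activity was read after 18 h, expressed as RLU, from three biological replicates in quadruplicate.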

[6] = biological target: T1, Peroxisome proliferator-activated receptor alpha (Homo sapiens); experiment: Agonist activity at human PPARalpha in 8 day differentiated human SGBS cells assessed as increase in CPT1A gene expression at 25 uM incubated for 24 hrs by SYBR-green based qPCR analysis; type: cell-based; conditions: filed as agonist; in short: as §1
[7] = tested on: SGBS; experiment: Induction of adipogenesis in 8 day differentiated human SGBS cells assessed as increase in PPARG mRNA expression at 25 uM measured upto 12 days by qRT-PCR analysis; type: functional, cell-based; conditions: time day <=12
In short: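 SGBS cells were grown to confluence (day 0). Quickdiff medium was supplemented with compound or rosiglitazone for 4 days, followed by 3FC medium. DMSO or DMSO:BSA served as control. RNA was harvested on days 0, 4, 8 and 12, and expression was measured by SYBR-green qPCR. Data are mean ± SEM of at least three biological replicates in duplicate.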

[8] = biological target: T2, Peroxisome proliferator-activated receptor gamma (Homo sapiens); experiment: Agonist activity at recombinant human PPARgamma LBD (205 to 505 residues) expressed in African green monkey COS-1 cells at 25 to 50 uM incubated for 18 hrs by luciferase reporter gene assay; type: cell-based; conditions: filed as agonist, dose 25-50 µM; in short: as §2
[9] = biological target: T1, Peroxisome proliferator-activated receptor alpha (Homo sapiens); experiment: Agonist activity at human PPARalpha in 8 day differentiated human SGBS cells assessed as increase in […] gene expression at 25 uM incubated for 24 hrs by SYBR-green based qPCR analysis; type: cell-based; conditions: filed as agonist; in short: as §1

Activity [1] | Activity [2] | Activity [3] | Activity [5] | Activity [6] | Activity [8] | Activity [9] | Compound | Activity [4] | Activity [7]
inactive | inactive | Active | inactive | Active | Active | Active | CCCCCCCC(=O)/C=C/CCCCCC(=O)O | Active | Active
inactive | inactive | Active | inactive | Active | Active | Active | CCCCC/C=C/C(=O)CCCCCCCC(=O)O | Active | Active
